For 36 compounds, Active dose and IC50 results are on record in ChEMBL document CHEMBL1128548, “Synthesis and evaluation of 5-amino-5,6,7,8-tetrahydroquinolinones as potential agents for the treatment of Alzheimer's disease” (J Med Chem, 1995).

Several values for one entry are separate records, joined by “and”; a condition that tells them apart may be missing. Equal entries are not always repeated. Activity calls are given as the source filed them. Bounds are passed on as bounds.

Assay [1] has as its system Mus musculus. The assay can be described thus: Active dose for reversal of Scopolamine dementia activity in mouse following s.c. administration. Type of assay: functional. Put shortly: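 Male CFW mice, 15 per group (vehicle/vehicle, scopolamine/vehicle, scopolamine/drug). Scopolamine hydrobromide 3.0 mg/kg sc 30 min before training, then test compound in distilled water 5 min before. One-trial dark passive avoidance, retested 24 h later without injection or shock. Cutoff is the second-longest scopolamine/vehicle latency. Dose is active when 20% of animals exceed cutoff. Test valid if cutoff <120 s.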

For a further assay, the target named is T1, Acetylcholinesterase (Rattus norvegicus, UniProt P37136).
T1 sequence (P37136 whole entry): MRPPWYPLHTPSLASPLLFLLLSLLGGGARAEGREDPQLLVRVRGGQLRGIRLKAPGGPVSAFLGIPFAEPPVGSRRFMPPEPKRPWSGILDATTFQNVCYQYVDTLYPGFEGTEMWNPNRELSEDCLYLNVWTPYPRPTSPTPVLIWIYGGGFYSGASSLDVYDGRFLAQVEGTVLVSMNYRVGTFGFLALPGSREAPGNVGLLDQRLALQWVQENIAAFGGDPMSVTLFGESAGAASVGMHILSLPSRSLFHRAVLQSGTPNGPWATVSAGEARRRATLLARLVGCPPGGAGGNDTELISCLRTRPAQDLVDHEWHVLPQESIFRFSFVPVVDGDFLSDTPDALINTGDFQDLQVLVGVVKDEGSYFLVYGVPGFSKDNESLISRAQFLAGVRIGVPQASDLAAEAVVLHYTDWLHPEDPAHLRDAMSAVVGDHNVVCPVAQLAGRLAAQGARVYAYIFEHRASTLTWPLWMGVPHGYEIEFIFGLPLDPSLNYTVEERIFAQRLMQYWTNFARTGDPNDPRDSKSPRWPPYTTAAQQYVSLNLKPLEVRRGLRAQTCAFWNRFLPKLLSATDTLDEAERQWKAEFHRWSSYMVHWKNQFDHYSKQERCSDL
Description: Acetylcholinesterase inhibitory activity in rat striatal homogenates.

For assay [2], the species on record is Mus musculus. Description: Active dose for reversal of Scopolamine dementia(SDDA) activity in mouse; NA =' not active'. Type of assay: functional, organism-based. Put shortly: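 Male CFW mice, 15 per group (vehicle/vehicle, scopolamine/vehicle, scopolamine/drug). Scopolamine hydrobromide 3.0 mg/kg sc 30 min before training, test compound in distilled water 5 min before. Step-through passive avoidance retested 24 h later without shock, recording latency. Cutoff is the second-longest scopolamine/vehicle latency. A dose is active if 20% of mice exceed the cutoff.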

`CCCn1c2c(ccc1=O)C(NC1Cc3ccccc3C1)CCC2` (stereo not given): in the assay on Mus musculus [1], the Active dose came to 1 mg/kg. This compound also yielded an IC50 on Acetylcholinesterase of 3.91 µM.
For the compound `Cn1c2c(ccc1=O)C(NCCc1ccccc1)CCC2` (stereo not given), the Active dose in the assay with Mus musculus [1] worked out at 1 mg/kg. Besides, inhibition against Acetylcholinesterase was half-maximal at 18.6 µM (IC50).
For the compound `Oc1ccc2c(n1)CCCC2NCCc1ccccc1` (stereo not given), on Acetylcholinesterase, the IC50 is over 100 µM.
The same measure, in the same setting: the figure for `Cn1c2c(ccc1=O)C(NCCCc1ccccc1)CCC2` (stereo not given) is 48.4 µM; for `Cn1c2c(ccc1=O)C(NCCc1ccc(C(F)(F)F)cc1)CCC2` (stereo not given) it is 12.9 µM.
The same measure, in the same setting: the figure for `CCCCCCCCCCn1c2c(ccc1=O)C(NCCc1ccc(Cl)c(Cl)c1)CCC2` (stereo not given) is 33.7 µM; for `Cn1c2c(ccc1=O)C(NCc1ccccc1)CCC2` (stereo not given) it is over 100 µM.
Turning to `Cn1c2c(ccc1=O)C(C)(N)CCC2` (stereo not given), the IC50 on Acetylcholinesterase was over 100 µM.
On the same count and under the same terms, the figure for `COc1cccc(CCNC2CCCc3c2ccc(=O)n3CC=C(C)C)c1` (stereo not given) is 1.1 µM.
On the same count and under the same terms, the figure for `CC(C)=CCn1c2c(ccc1=O)C(NCCc1ccccc1Cl)CCC2` (stereo not given) is 0.52 µM; for `NC1(Cc2ccccc2)CCCc2[nH]c(=O)ccc21` (stereo not given) it is over 100 µM.
`C=C(C)Cn1c2c(ccc1=O)C(NCCc1ccc(Cl)c(Cl)c1)CCC2` (stereo not given): the Active dose in the assay with Mus musculus [1] was 3 mg/kg. Also, half-maximal inhibition against Acetylcholinesterase (IC50) was put at 5.32 µM.
As for `C=CCn1c2c(ccc1=O)C(NCCc1ccc(Cl)c(Cl)c1)CCC2` (stereo not given), the IC50 at Acetylcholinesterase is 9.21 µM.
Same read-out and setting: the figure for `CC(C)=CCn1c2c(ccc1=O)C(NCCc1cc(Cl)ccc1Cl)CCC2` (stereo not given) is 1.36 µM; for `O=c1ccc2c(n1CCc1ccccc1)CCCC2NCCc1ccc(Cl)c(Cl)c1` (stereo not given) it is 50.4 µM.
Regarding `CCCn1c2c(ccc1=O)C(NCCc1c[nH]c3ccccc13)CCC2` (stereo not given), in the assay with Mus musculus [1], the Active dose is 3 mg/kg. The IC50 against Acetylcholinesterase came out at 3.16 µM.
At Acetylcholinesterase, `COc1ccc(CCNC2CCCc3c2ccc(=O)n3CC=C(C)C)cc1OC` (stereo not given) yielded a concentration for half-maximal inhibition (IC50) of 1.64 µM.
Still for that read-out and setting: in the case of `CC(C)=CCn1c2c(ccc1=O)C(NCCc1ccc(F)c(F)c1)CCC2` (stereo not given) it was 0.98 µM; in that of `CC(C)=CCn1c2c(ccc1=O)C(NCCc1cc(Cl)cc(Cl)c1)CCC2` (stereo not given), 0.8 µM.
As for `CC(C)=CCn1c2c(ccc1=O)C(NCCc1ccc(Cl)c(C(F)(F)F)c1)CCC2` (stereo not given), in the assay listed under Mus musculus [2], the Active dose entry was “inactive”. On Acetylcholinesterase, this compound displayed a half-inhibitory concentration (IC50) of 0.79 µM.
As to `CC(C)n1c2c(ccc1=O)C(NCCc1ccc(Cl)c(Cl)c1)CCC2` (stereo not given), on Acetylcholinesterase, the concentration for half-maximal inhibition (IC50) amounted to 34.5 µM.
On to `CC(C)=CCn1c2c(ccc1=O)C(NCCc1ccc(Cl)cc1Cl)CCC2` (stereo not given), for which the Active dose with Mus musculus [1] is 1 mg/kg and 3 mg/kg. The compound also showed an IC50 against Acetylcholinesterase of 0.79 µM.
Turning to `CC(C)Cn1c2c(ccc1=O)C(NCCc1ccc(Cl)c(Cl)c1)CCC2` (stereo not given), the midpoint of inhibition at Acetylcholinesterase, the IC50, lay at 23.4 µM.
`CCCn1c2c(ccc1=O)C(NCCc1cccs1)CCC2.O=C(O)/C=C/C(=O)O` (stereo not given): at Acetylcholinesterase, the IC50 was determined as 5.97 µM.
Still for that read-out and setting: in the case of `Cc1ccc(CCNC2CCCc3c2ccc(=O)n3C)cc1` (stereo not given) it was 18.2 µM; in that of `CC1(N)CCCc2nc(O)ccc21` (stereo not given), over 100 µM; in that of `O=c1ccc2c(n1Cc1ccccc1)CCCC2NCCc1ccc(Cl)c(Cl)c1` (stereo not given), 17.3 µM.
The same measure, in the same setting: the figure for `CC(C)=CCn1c2c(ccc1=O)C(NCCc1ccc(Cl)c(Cl)c1)CCC2` (stereo not given) is 0.51 µM.
With `CC(C)=CCn1c2c(ccc1=O)C(NCCc1cccc(Cl)c1)CCC2` (stereo not given), the Active dose entry in the assay filed under Mus musculus [2] is “inactive”. Besides, on Acetylcholinesterase, the IC50 came out at 0.52 µM.
The compound `CC(C)=CCn1c2c(ccc1=O)C(NCCc1ccc(O)cc1)CCC2` (stereo not given) yielded an IC50 against Acetylcholinesterase of 0.4 µM.
Same read-out and setting: the figure for `CCCCCCn1c2c(ccc1=O)C(NCCc1ccc(Cl)c(Cl)c1)CCC2` (stereo not given) is 3.71 µM.
Still for that read-out and setting: in the case of `CCCn1c2c(ccc1=O)C(NCCC(C)(C)C)CCC2` (stereo not given) it was 15.6 µM.
Take `CC(C)CCn1c2c(ccc1=O)C(NCCc1ccc(Cl)c(Cl)c1)CCC2` (stereo not given): in the assay with Mus musculus [1], the Active dose came to 3 mg/kg. At Acetylcholinesterase, this compound returned an IC50 of 2.34 µM.
Consider `CCCn1c2c(ccc1=O)C(NCCc1ccccn1)CCC2` (stereo not given), for which the Active dose entry in the assay filed under Mus musculus [2] is “inactive”. Moreover, on Acetylcholinesterase, it took 4.34 µM to reach half-maximal inhibition (IC50).
In turn, `C/C=C1\[C@H]2C=C(C)C[C@]1(N)c1ccc(=O)[nH]c1C2` [HUPERZINE A] displayed an IC50 at Acetylcholinesterase of 0.08 µM.
Same read-out and setting: in the case of `CC(C)=CCn1c2c(ccc1=O)C(N)CCC2` (stereo not given) it was over 100 µM.

The IC50 is the concentration needed to halve the response being measured. A high value points to a need for much substance.
